An excerpt weighted towards active compounds, which were near 1.7% of everything screened.
TPT1 inh: C. albicans TPT1 enzyme inhibition. recombinant caTPT1, FP RNA substrate dephosphorylation. inhibition, % at 5 µM. actives 0.81% (n = 300,000). AID 1962;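 active means inhibition above the mean of all tested compounds plus 3 SD, set per screening campaign, cut at about 24% in these data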;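 further: plate controls were DMSO alone for no effect and ferristatin control at 100 nM for full effect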
CSN inh: CSN deneddylation inhibition | Purified CSN, SCF-Nedd8-OG deneddylation, fluorescence polarization | actives 0.38% (n = 360,000) | Q92905 | AID 651999 | inhibition, % at 12.5 µM;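 active means pattern-corrected inhibition above about 35%, with an unprinted fluorescence ratio check between 0.5 and 1.5, limit read from the data, passing the limit was not always enough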;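 further: 0% = enzyme with substrate and 100% = substrate without enzyme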
Target sequence (Q92905 whole entry, looked up, one chain of several): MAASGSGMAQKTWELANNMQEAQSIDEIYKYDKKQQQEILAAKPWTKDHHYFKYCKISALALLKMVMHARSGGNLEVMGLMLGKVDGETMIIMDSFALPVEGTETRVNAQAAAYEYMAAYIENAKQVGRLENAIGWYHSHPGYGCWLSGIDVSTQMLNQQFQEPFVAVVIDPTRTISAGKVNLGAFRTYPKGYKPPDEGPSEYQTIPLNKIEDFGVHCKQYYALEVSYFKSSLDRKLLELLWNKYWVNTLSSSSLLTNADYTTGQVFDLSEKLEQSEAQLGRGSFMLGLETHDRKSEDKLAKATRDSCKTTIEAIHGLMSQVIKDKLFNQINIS
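assay system = purified human Csn5 enzyme expressed in HEK293T cells | amount = 0.24 nM enzyme | buffer or medium = Tris/NaCl/DTT buffer, pH 7.5 | reagent = 10 nM SCFSkp2-Nedd8OG | compound = one concentration, 12.5 µM, 0.25% DMSO | times = 90 min reaction at room temperature | signal = FP | read-out basis = % inhibition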
NR1D1 modulator: modulates human Rev-erb alpha binding to DNA. P20393. Rev-erbα–FITC-DNA binding, fluorescence polarization, 90 min. activity, % at 10 µM. actives 0.79% (n = 370,000);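 active means activity above about 14%, limit read from the data; passing the limit was not always enough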;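 further: 0% = DMSO wells with 35 nM protein and 100% = DMSO wells with 750 nM protein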
HNF4A DNA FP: change in binding of human HNF4 alpha to DNA; HNF4a-FITC DNA binding, fluorescence polarization, 1 h; activity change, % at 10 µM; actives 0.3% (n = 360,000); P41235; in the data active means activity change above about 30%, passing the limit was not always enough
NR1D1 mod conf: confirmation of modulators of human Rev-erb alpha DNA binding | activation, % at 25 µM | actives 61% (n = 3,000) | AID 1259319 | shares compounds with NR1D1 modulator | Rev-erb alpha FITC-DNA binding, fluorescence polarization, 90 min;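 active means activation at or above a set limit, or at least 3 SD above the negative control mean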;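 further: 0% = 35 nM protein with DMSO and 100% = 750 nM protein high control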
RORg counter: affects RORgamma DNA binding in a Rev-erb alpha counter-screen; shares compounds with NR1D1 modulator; purified RORgamma protein-FITC-DNA binding, fluorescence polarization; IC50, µM; actives 8% (n = 910);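 active means Compounds whose fitted half-maximal concentration for disrupting protein-DNA binding is below 10 micromolar; the record names Rev-erb in its text, so the target is in doubt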
Starred values were filed as active, the others as inactive; i = inactive; / = no result given.

SMILES	TPT1 inh	CSN inh	NR1D1 modulator	HNF4A DNA FP	NR1D1 mod conf	others
COc1cccc(C(=O)Nc2ccccc2F)c1	-1	2	0	-4	/
CCOC(=O)c1nn(-c2ccccc2)c(=O)cc1OCC(=O)Nc1cc(C)ccc1OC	1	2	48*	1	13
CN1OC[C@@H]2CN(CC3CCCCC3)[C@H](c3ccc(-c4ccc(C#N)cc4)cc3)C[C@@H]21	/	/	5	/	/
c1ccc(-c2cnn3c(-c4ccccc4)c(-c4ccccc4)nc3n2)cc1	/	-95	123*	-95	8
O=[N+]([O-])c1cccc(N=Nc2ccc(O)cc2O)c1	/	3	15	-3	/
O=C(Cn1c2ccccc2c(=O)c2ccccc21)Nc1cccc(F)c1	3	5	28*	4	16
COc1cccc(CNC(=O)CCCn2c(=S)[nH]c3cc4c(cc3c2=O)OCO4)c1	1	4	86*	1	57*	RORg counter=>40
O=[N+]([O-])c1ccc(COc2cccc(CN3CCCCC3)c2)cc1	/	0	0	0	/
CC(=O)Nc1ccc(NC(=O)CSc2nnc(-c3cc4ccccc4o3)n2C)cc1	2	1	3	0	/
C[C@@H]1CN([C@@H](C)CO)C(=O)c2cc(Br)cnc2O[C@H]1CN(C)C(=O)C1CC1	/	17	-5	-1	/
Cc1ccc(C)c(NC(=O)CN(C)C(=O)c2ccc(-c3ccc(Cl)cc3)o2)c1	1	6	26*	-1	18*
Cc1cccc(Nc2nc3c(S(=O)(=O)c4ccccc4)nnn3c3ccccc23)c1	-1	-11	39*	0	8
CCn1c(SCC(=O)N2CCCc3ccccc32)nnc1-c1cccs1	-1	3	0	-1	/
COc1cccc(-c2nc3sc4c(c3c(=O)[nH]2)CCCCC4)c1	0	-1	26*	1	2
CCOC(=O)c1sc(NC(=O)C(C)C)c(C#N)c1C	-1	4	47*	14	26*
Cc1cc(C)cc(NC(=O)c2cc(C)nc3ccccc23)c1	-3	-1	1	1	/
Brc1ccc2ncc(Br)cc2c1	1	-1	45*	2	33*	RORg counter=>40
CCOC(=O)/C(=C/C=C1\Sc2cc(C)c(C)cc2N1CC)C(C)=O	/	35	32*	171	5
Cc1nn(C)c(C)c1NC(=O)CSc1nc(Cc2ccccc2)nc2c1cnn2-c1ccccc1	-1	2	181*	-2	76*
COc1cccc(NC(=O)c2cc(C(=O)Nc3cccc(OC)c3)n(C)n2)c1	-1	0	1	0	/
C[C@H]1CN(S(=O)(=O)C(C)(C)C)[C@@H](CCO)/C1=C\c1ccccc1	/	/	-3	/	/
O=C(CCn1nnc(-c2cccs2)n1)N1CCCCC1	/	/	0	/	/
COc1cccc(-c2ccc(-c3noc(-c4cccs4)n3)c(OC)n2)c1	-9	3	12	-3	/
Cn1nc(C(=O)OCC(=O)NCc2ccc(Cl)cc2Cl)c2ccccc2c1=O	/	-1	18*	0	20*
CC(C)Cn1c(N)c(C(=O)CSc2ncnc3sc4c(c23)CCCC4)c(=O)n(C)c1=O	0	7	65*	5	14
SMILES	TPT1 inh	CSN inh	NR1D1 modulator	HNF4A DNA FP	NR1D1 mod conf	others
O=C(Nc1ccccn1)c1ccc([N+](=O)[O-])o1	0	-5	/	-2	/
O=C(Nc1nnc(SCc2ccccc2)s1)c1cc2c(s1)CCCC2	1	1	52*	-4	34*	RORg counter=i
COc1ccc(-c2nc(N)ncc2Oc2ccccc2Br)c(O)c1	-6	-5	104*	2	81*	RORg counter=>40
CCc1ccc2c(c1)cc(CN(C(=S)Nc1ccccc1C)C1CC1)c1nnnn12	0	0	5	1	/
COc1ccc(-c2cc(C(F)F)n3ncc(C(=O)NCC4CCCO4)c3n2)cc1 (centres undefined)	-1	-3	36*	0	15
CCCCCCCC(=O)N[C@H]1CC[C@@]23CCCN2C(=O)CCC[C@H]3[C@H]1C	/	/	8	/	/
O=C(Nc1ccc(O)c(-c2nc3ccccc3s2)c1)C1=COCCO1	2	0	494*	2	259*	RORg counter=>40
Cc1cc(C(F)(F)F)c2c(N)c(C(=O)Nc3cc(C)on3)sc2n1	-2	3	86*	-3	60*	RORg counter=>40
CC(=O)Nc1ccc(OCC(O)Cn2cnc3ccccc32)cc1 (centres undefined)	-2	-3	-3	2	/
COc1cccc(C(=O)Nc2nnc(-c3ccc(OC)cc3OC)s2)c1	-2	3	32*	0	15
COC(=O)CSc1nc(N)c(C#N)c(-c2ccc(O)cc2)c1C#N	-5	3	-5	2	/
COC(=O)c1ccc(COc2ccc3c4c(c(=O)oc3c2)CCC4)o1	-4	3	34*	-3	1
O=C1/C(=C\c2cccc(O)c2)SC(=S)N1Cc1ccccc1	-1	3	-5	0	/
CCCCS(=O)(=O)NCC1CCN(C(=O)C(=O)c2cc3ccccc3o2)CC1	/	/	-2	/	/
CC(C)(O)c1ccccc1CC[C@@H](SC1(CC(=O)O)CC1)c1cccc(/C=C/c2ccc3ccc(Cl)cc3n2)c1	/	/	-2	/	/
CCc1ccccc1NC(=O)c1nnn(CC(=O)Nc2cccc(C)c2C)c1N	-6	1	35*	-3	42*
Cc1nc(SCC(=O)Nc2ccc(F)cc2)c2oc3ccccc3c2n1	-2	-2	220*	0	233*	RORg counter=>40
CCN(CC)S(=O)(=O)c1ccc(N2CCCCC2)c(NC(=O)C2CSC3(C)CCC(=O)N23)c1 (centres undefined)	/	-1	31*	2	47*	RORg counter=>40
O=C1C=C(Nc2ccccc2O)c2ccccc2C1=O	-17	-4	/	0	/
O=[N+]([O-])c1ccc(N=Nc2ccc(O)cc2O)cc1	2	-2	37*	4	23*
O=C(Nc1ccccc1F)c1cccc(C(=O)Nc2ccccc2F)c1	-4	0	41*	-1	-3
COc1cccc(-n2c(SCC(=O)N3CCc4ccccc43)nnc2-c2c[nH]c3ccccc23)c1	1	0	2	-2	/
Cc1[nH]c2ccccc2c1/C=N/NC(=O)C1CC1(c1ccccc1)c1ccccc1 (centres undefined)	14	-1	-5	11	/
COc1cc(OC)cc(-c2c(Sc3ccccc3)c3cc(-c4ccc(SC)cc4)ccc3n2C)c1	/	0	29*	5	35*	RORg counter=>40
COc1ccc(-n2c3c(cc(C(=O)Nc4cccc(C)n4)c2=O)C(=O)CC(C)(C)C3)cc1	0	4	33*	1	14
CC(C)(C)CN1C(=O)C(=O)NC[C@@H]1CC1CCCCC1	/	3	5	-2	/
O=C1CCC(NC(=O)Cc2ccccc2)C(=O)N1 (centres undefined)	/	/	2	/	/

Screens as filed in PubChem.
